{"data": "Assay results from different studies", "target": "Cyclin-dependent kinase 8 (CDK8, Homo sapiens, UniProt P49336)"}
{"SMILES": "O=C(NCCCN1CCOCC1)c1ccc(Nc2ncc(Cl)c(-c3ccc(Cl)s3)n2)cc1", "assay": "binding, competition with immobilised ligand", "setting": "1 µM", "remaining binding": "100%"}
{"SMILES": "c1cnn2ncc(-c3ccnc(N4CCC45COC5)n3)c2c1", "assay": "binding", "setting": "1 µM", "remaining binding": "100%"}
{"SMILES": "c1cncc(-c2cccc(Nc3nccc(NC4CCCCC4)n3)c2)c1", "assay": "binding, competition with immobilised ligand", "setting": "10 µM", "remaining binding": "66%"}
{"SMILES": "C[C@@]1(Cc2ccc(C#N)cc2)C(=O)N(c2cc(Cl)cc(Cl)c2)c2ncc(C(=O)NC3(c4nc(C5CCC5)no4)CC3)n21", "assay": "cell-free assay, competition with immobilised ligand", "setting": "1 µM", "remaining binding": "100%"}
{"SMILES": "Cc1cnc(Nc2ccc(C(=O)N3CCC(N4CCCC4)CC3)cc2)nc1-c1cc2ccccc2s1", "assay": "binding, competition with immobilised ligand", "setting": "1 µM", "remaining binding": "89%"}
{"SMILES": "CC1CCCN1c1nccc(-c2cnn3ncccc23)n1 (centres unmarked)", "assay": "binding", "setting": "1 µM", "remaining binding": "100%"}
{"SMILES": "O=C(Nc1c[nH]nc1C(=O)NC1CCNCC1)c1cc(F)cc(F)c1", "assay": "binding, competition with immobilised ligand", "setting": "1 µM", "remaining binding": "97%"}
{"SMILES": "O=C1NC(c2ccccn2)Sc2ccccc21 (centres unmarked)", "assay": "cell-free assay, competition with immobilised ligand", "setting": "1 µM", "remaining binding": "78%"}
{"SMILES": "CN(CCCC(F)(F)F)c1nccc(-c2cnn3ncccc23)n1", "assay": "binding", "setting": "1 µM", "remaining binding": "100%"}
{"SMILES": "CCOCCn1cc(C(=O)Nc2ccc(-n3nc(-c4cccnc4)cc3C(F)(F)F)cn2)ccc1=O", "assay": "cell-free assay, competition with immobilised ligand", "setting": "1 µM", "remaining binding": "100%"}
{"SMILES": "Nc1ncc2c(n1)-c1c([nH]c3ccc(C#CC4CC4)cc13)CCCC2", "assay": "binding, competition with immobilised ligand", "setting": "1 µM", "remaining binding": "100%"}
{"SMILES": "COc1cnc(Nc2cccc(S(N)(=O)=O)c2)nc1N1CCN(c2ccccc2)CC1", "assay": "binding, competition with immobilised ligand", "setting": "1 µM", "remaining binding": "95%"}
{"SMILES": "CC(=O)C1=C(C)N(c2cccc(C(F)(F)F)c2)C(=O)N[C@@H]1c1ccc(C#N)nc1", "assay": "cell-free assay, competition with immobilised ligand", "setting": "1 µM", "remaining binding": "65.3%"}
{"SMILES": "CN(c1nccc(-c2cnn3ncccc23)n1)C1CC1", "assay": "binding", "setting": "1 µM", "remaining binding": "100%"}
{"SMILES": "O=C(c1ccc(Nc2ncc(Cl)c(-c3ccc(Cl)s3)n2)cc1)N1CCC(N2CCCC2)CC1", "assay": "binding, competition with immobilised ligand", "setting": "1 µM", "remaining binding": "100%"}
{"SMILES": "N[C@H]1CCN(c2nccc(-c3cnn4ncccc34)n2)C1", "assay": "binding", "setting": "1 µM", "remaining binding": "100%"}
{"SMILES": "CO[C@@H](C)c1c(Nc2ccc([C@H](N(C)C(=O)C3CCS(=O)(=O)CC3)C(F)(F)F)cc2)cnc2cc(Cl)nn12", "assay": "binding, competition with immobilised ligand", "setting": "1 µM", "remaining binding": "39%"}
{"SMILES": "COc1cnc(Nc2cccc(S(N)(=O)=O)c2)nc1N1CCN(c2ccccc2)C(=O)C1", "assay": "binding, competition with immobilised ligand", "setting": "1 µM", "remaining binding": "93%"}
{"SMILES": "CC1=C(C#N)C(c2ccc3c(c2)c(NC(=O)c2ccccc2C)nn3C)C(C#N)=C(C)N1", "assay": "cell-free assay, competition with immobilised ligand", "setting": "1 µM", "remaining binding": "97%"}
{"SMILES": "C[C@@H]1CCN(c2nccc(-c3cnn4ncccc34)n2)C1", "assay": "binding", "setting": "1 µM", "remaining binding": "51%"}
